Assay results taken from ChEMBL document CHEMBL3399972, “Structure-activity relationships of a novel pyranopyridine series of Gram-negative bacterial efflux pump inhibitors” (Bioorg Med Chem, 2015).
In brackets after ≈: the same amount, converted by molar mass. Activity calls are given as the source filed them. Unless noted, no cut-off for these calls is given here. Where a SMILES comes first, the peptide text is derived from it. Bridges are numbered along the chain shown (N, C = ends). [ ]: non-standard residue; d: D form. Dab = NCC[C@H](N)C(=O)O

Tests used:
Escherichia coli [1] = test: Inhibition of multidrug resistance efflux pump in Escherichia coli assessed as concentration required to reduce levofloxacin MIC by 4-fold by checkerboard assay
Escherichia coli [2] = test: Inhibition of multidrug resistance efflux pump in wild-type Escherichia coli AB1157 assessed as concentration required to reduce piperacillin MIC by 4-fold by checkerboard assay
HeLa = test: Cytotoxicity against human HeLa cells; assay type: cell-based
Escherichia coli [3] = test: Antibacterial activity against Escherichia coli at 100 uM; assay type: functional, organism-based
Escherichia coli [4] = test: Inhibition of lactose permease-dependent [3H]TMG uptake in Escherichia coli HN1157 up to 20 uM
Method in brief: (§1)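 Proton motive force probed in E. coli HN1157 by LacY permease-mediated accumulation of [methyl-3H] thiogalactopyranoside (stock 1 mCi/ml, 7 Ci/mmol), compounds tested at concentrations up to 20 µM.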

Escherichia coli [5] = test: Inhibition of lactose permease in Escherichia coli HN1157 assessed as [3H]TMG accumulation up to 20 uM relative to control; method in brief: as §1
Escherichia coli [6] = test: Effect on outer membrane permeability in AcrAB-deficient Escherichia coli HN1159 assessed as influx of nitrocefin at 20 uM; assay type: functional
[7] = Metabolic stability in mouse liver microsomes assessed as compound remaining at 25 uM after 60 mins by HPLC analysis in presence of NADPH; assay type: ADME; conditions: read-out: Stability
Method in brief: (§2)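 Human or mouse liver microsomes at 0.5 mg/mL in 100 mM potassium phosphate pH 7.4 with 3 mM MgCl2, test compound 25 µM final, with or without (control) 2 mM NADPH; 37 °C for one hour, then stopped with equal volume acetonitrile containing 0.1% trifluoroacetic acid. Value: peak area with NADPH relative to no-NADPH control, as percent remaining.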

[8] = Metabolic stability in human liver microsomes assessed as compound remaining at 25 uM after 60 mins by HPLC analysis in presence of NADPH; assay type: ADME; conditions: read-out: Stability; method in brief: as §2
[9] = Aqueous solubility of the compound by nephlometric method; assay type: physicochemical
Method in brief: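 Maximum solubility in water, measured by nephelometry.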

Escherichia coli [10] = test: Antibacterial activity against wild-type Escherichia coli AB1157; assay type: functional
Method in brief: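 MIC determined according to CLSI guidelines, with modifications described in earlier work.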

Escherichia coli [11] = test: Antibacterial activity against TolC-deficient Escherichia coli AB1157; assay type: functional
Method in brief: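 MIC determined following CLSI guidelines, with modifications from the authors' earlier work, in the TolC-deficient mutant of E. coli AB1157.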

Enterobacteriaceae = test: Antimicrobial activity against Enterobacteriaceae; assay type: functional
Escherichia coli [12] = test: Inhibition of lactose permease in Escherichia coli HN1157 assessed as [3H]TMG accumulation up to 100 uM relative to control
[13] = Inhibition of mouse liver microsome CYP3A4 at 3 uM after 10 mins by luminescence assay; assay type: ADME; conditions: microsomes
Escherichia coli [14] = test: Effect on outer membrane permeability in AcrAB-deficient Escherichia coli HN1159 assessed as influx of nitrocefin at 20 ug/ml; assay type: functional

Compound | INH (Escherichia coli [1]) | INH (Escherichia coli [2]) | CC50 (HeLa) | Activity (Escherichia coli [3]) | inhibition (Escherichia coli [4]) | [3H]TMG accumulation relative to control (Escherichia coli [5]) | Activity (Escherichia coli [6]) | remaining at 1 h, 25 µM [7] | remaining at 1 h, 25 µM [8] | solubility kinetic [9] | MIC (Escherichia coli [10]) | MIC (Escherichia coli [11]) | MIC (Enterobacteriaceae) | inhibition (Escherichia coli [12]) | inhibition (INH) [13] | Activity (Escherichia coli [14])
C=CC(=O)Nc1ccc(CCSc2nc(N3CC(C)OC(C)C3)c3c(c2C#N)CC(C)(C)OC3)cc1 (stereo not drawn) | 0.1 µM | 0.05 µM | 62.4 µM | inactive | inactive | 99% | 89% | 49% | 100% | 25 µM (≈ 12.7 µg/mL) | – | – | – | – | – | –
CCN1CCN(C(=O)N[C@@H](C(=O)N[C@@H]2C(=O)N3[C@@H]2SC(C)(C)[C@@H]3C(=O)O)c2ccccc2)C(=O)C1=O [PIPERACILLIN] | – | – | – | – | – | – | – | – | – | – | 4 µM (≈ 2.07 µg/mL) | 0.125 µM (≈ 0.0647 µg/mL) | – | – | – | –
CC1(C)Cc2c(C#N)c(SCCc3ccccc3)nc(N3CCOCC3)c2CO1 | 3.1 µM | 3.1 µM | > 100 µM | inactive | inactive | 102% | 90% | 0% | 0% | 12 µM (≈ 4.91 µg/mL) | – | – | ≥ 100 µM | – | – | –
N#CC(C#N)=NNc1cccc(Cl)c1 | – | – | – | – | – | – | – | – | – | – | – | – | – | 3% | – | –
COCCN1CCN(c2nc(SCCc3ccc(OC)c(OC)c3)c(C#N)c3c2COC(C)(C)C3)CC1 | 1.6 µM | 0.4 µM | 38.8 µM | inactive | inactive | 100% | 100% | 13% | 20% | ≥ 100 µM | – | – | – | – | 48% | –
CC1CN(c2nc(SCCc3cccc(F)c3)c(C#N)c3c2COC(C)(C)C3)CC(C)O1 (stereo not drawn) | 1.6 µM | 1.6 µM | > 100 µM | inactive | inactive | 103% | 99% | – | – | – | – | – | – | – | – | –
CC1CN(c2nc(SCCc3ccc(NC(=O)OC(C)(C)C)cc3)c(C#N)c3c2COC(C)(C)C3)CC(C)O1 (stereo not drawn) | 0.8 µM | 0.4 µM | > 100 µM | inactive | inactive | – | 99% | 66% | 59% | 100 µM (≈ 55.3 µg/mL) | – | – | – | – | 0% | –
COc1cccc(CCSc2nc(N3CCOCC3)c3c(c2C#N)CC(C)(C)OC3)c1 | 2.4 µM | 1.6 µM | > 100 µM | inactive | inactive | 99% | 94% | 0% | 8% | 50 µM (≈ 22 µg/mL) | – | – | – | – | 29% | –
CC1CN(c2nc(SCCc3ccc(NC(=N)N)cc3)c(C#N)c3c2COC(C)(C)C3)CC(C)O1 (stereo not drawn) | 0.8 µM | 0.8 µM | 12 µM | inactive | inactive | 86% | – | 90% | 90% | 100 µM (≈ 49.5 µg/mL) | – | – | – | – | 9% | –
CC1CN(c2nc(SCCc3ccc(N)cc3)c(C#N)c3c2COC(C)(C)C3)CC(C)O1 (stereo not drawn) | 0.8 µM | 0.8 µM | 52.2 µM | inactive | inactive | 100% | 102% | 72% | 76% | 12 µM (≈ 5.43 µg/mL) | – | – | – | – | 59% | –
COCCN1CCN(c2nc(SCCc3ccc(OC)cc3)c(C#N)c3c2COC(C)(C)C3)CC1 | 6.3 µM | 3.1 µM | 34.8 µM | inactive | inactive | 103% | 94% | 17% | – | ≥ 100 µM | – | – | – | – | 42% | –
C[C@H]1COc2c(N3CCN(C)CC3)c(F)cc3c(=O)c(C(=O)O)cn1c23 [LEVOFLOXACIN] | – | – | – | – | – | – | – | – | – | – | 0.063 µM (≈ 0.0228 µg/mL) | 0.016 µM (≈ 0.00578 µg/mL) | – | – | – | –
CC(C)C[C@@H]1NC(=O)[C@@H](Cc2ccccc2)NC(=O)[C@H](CCN)NC(=O)[C@@H](NC(=O)[C@H](CCN)NC(=O)[C@@H](N)[C@@H](C)O)CCNC(=O)[C@H]([C@@H](C)O)NC(=O)[C@H](CCN)NC(=O)[C@H](CCN)NC1=O [POLYMYXIN B NONAPEPTIDE] (H-T[Dab][Dab][Dab][dF]L[Dab][Dab]T; lactam 3-C) | – | – | – | – | – | – | – | – | – | – | – | – | – | – | – | 162%
CC1CN(c2nc(SCCc3cccnc3)c(C#N)c3c2COC(C)(C)C3)CC(C)O1 (stereo not drawn) | 12.5 µM | 3.1 µM | 42.6 µM | inactive | inactive | – | 86% | 19% | 53% | ≥ 100 µM | – | – | – | – | 0% | –
CC(=O)Nc1ccc(CCSc2nc(N3CC(C)OC(C)C3)c3c(c2C#N)CC(C)(C)OC3)cc1 (stereo not drawn) | 0.1 µM | 0.1 µM | 60.5 µM | inactive | inactive | 97% | 100% | 0% | 37% | 50 µM (≈ 24.7 µg/mL) | – | – | – | – | 61% | –
